6 compounds from PMC2151622 (The Journal of General Physiology, 2007) can be followed below.

Numbering of substitutions follows the chain as printed. Read-outs that look alike come from different tables or passages of the source.

Common to all, as to format: cell-based, rabbit
Assay [1] addresses T1, D444C-EAAC1 (Oryctolagus cuniculus, UniProt P31597, D444C).
T1 sequence (P31597 1-524 D444C): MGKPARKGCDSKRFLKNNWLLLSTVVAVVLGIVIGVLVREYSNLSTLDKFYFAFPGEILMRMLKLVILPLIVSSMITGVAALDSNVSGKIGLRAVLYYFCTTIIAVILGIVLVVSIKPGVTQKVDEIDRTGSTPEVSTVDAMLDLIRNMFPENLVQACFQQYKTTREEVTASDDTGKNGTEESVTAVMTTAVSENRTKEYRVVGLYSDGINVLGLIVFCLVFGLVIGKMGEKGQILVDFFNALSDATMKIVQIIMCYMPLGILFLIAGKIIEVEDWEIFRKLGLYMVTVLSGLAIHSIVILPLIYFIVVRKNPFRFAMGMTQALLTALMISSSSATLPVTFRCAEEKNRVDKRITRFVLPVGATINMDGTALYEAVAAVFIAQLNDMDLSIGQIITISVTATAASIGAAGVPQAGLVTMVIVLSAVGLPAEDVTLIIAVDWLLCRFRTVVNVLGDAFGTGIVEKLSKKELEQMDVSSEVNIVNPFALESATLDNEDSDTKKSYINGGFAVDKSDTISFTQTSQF
The assay can be described thus: Blockade of sodium-dependent transient currents. The settings on record: for Decay time of transient currents blocked: at −100 mV. In outline: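 Steps from −25 mV to −100…+40 mV. Transients taken as current without minus current with compound. Charge is the sum of integrals at −100 and +40 mV, normalised to 10 mM of the same compound. IC50 from a generalized Hill fit; decay from a first-order exponential; 3–10 oocytes.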

In assay [2] the target is T2, D444S-EAAC1 (Oryctolagus cuniculus, UniProt P31597, D444S).
T2 sequence (P31597 1-524 D444S): T1 sequence (P31597 1-524 D444C) with C444S
The assay can be described thus: Blockade of sodium-dependent transient currents. The settings on record: for Decay time of transient currents blocked: at −100 mV. The procedure, abridged:
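Oocytes expressing the mutant were clamped in sodium ND96 and given 250-ms pulses from −25 mV to −100…+40 mV, with and without compound; TBOA was added to a stopped bath. Isolated transients (without minus with compound) were integrated at −100 and +40 mV and summed. Charge was normalised to 10 mM of each compound and Hill-fitted; 4–6 oocytes. Decay came from an exponential fit; 3–10 oocytes.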

In assay [3] the target is T3, T448A mutant EAAC1 (Oryctolagus cuniculus, UniProt P31597, T448A).
T3 sequence (P31597 1-524 T448A): T1 sequence (P31597 1-524 D444C) with C444D, T448A
The assay can be described thus: Uptake of D-[3H]-aspartate in Xenopus laevis oocytes expressing T448A. To be noted: 20 min in ND96.

Assay [4] deals with T4, D444C mutant EAAC1 (Oryctolagus cuniculus, UniProt P31597, D444C).
T4 sequence (P31597 1-524 D444C): T1 sequence (P31597 1-524 D444C)
The settings on record: 10 min.

In assay [5] the target is T5, D444E-EAAC1 (Oryctolagus cuniculus, UniProt P31597, D444E).
T5 sequence (P31597 1-524 D444E): T1 sequence (P31597 1-524 D444C) with C444E
The assay can be described thus: Blockade of sodium-dependent transient currents. In outline:
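Oocytes expressing the mutant were voltage clamped in ND96 (pH 7.5, HEPES) and stepped from −25 mV. Transients are buffer current minus buffer-plus-compound current. Charge is the sum of current–time integrals at −100 and +80 mV, normalised to 1 mM L-aspartate or 15 mM succinate, and fitted to a generalized Hill equation. Decay constants come from a first-order exponential fit; mean ± SEM of 3–10 oocytes.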

Assay [6] has as its target T6, WT-EAAC1 (Oryctolagus cuniculus, UniProt P31597).
T6 sequence (P31597 1-524): T1 sequence (P31597 1-524 D444C) with C444D
To be noted: NaSCN-based buffer. In outline: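 Two-electrode voltage clamp of oocytes in buffer with all NaCl replaced by NaSCN, grounded through a 2% agarose/2 M KCl bridge. Compounds were 2 mM; TBOA (10 μM) was added to a stopped bath. Steps from −25 mV to −100…+40 mV. Net steady-state current (with minus without) was normalised to the L-aspartate current at +40 mV; mean ± SEM of 3 oocytes (L-aspartate n = 6).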

In assay [7] the target is T7, D444N mutant EAAC1 (Oryctolagus cuniculus, UniProt P31597, D444N).
T7 sequence (P31597 1-524 D444N): T1 sequence (P31597 1-524 D444C) with C444N
The assay can be described thus: Blockade of transient currents.

As to `O=C(O)CCCC(=O)O` [Glutarate, glutarate], the IC50 in assay [1] was 260 ± 40 µM. Besides, in assay [2] (D444S, 2 mM, unpublished data), the “Inhibition of transient currents of similar size as succinate” value is “capable of inhibiting”.

For the compound `N[C@H](CC(=O)O)C(=O)O` [D-Aspartate, D-aspartate], the IC50 in assay [1] stood at 8 ± 1 µM; in assay [2], 1370 ± 360 µM. In addition, the “Decay time of transient currents blocked” value in assay [1] (D444C, 10 mM compound) was found to be 18.4 ± 1 ms; in assay [2] (D444S, 10 mM compound) it was 12.8 ± 0.6 ms.

`[3H]C(C(=O)O)C([3H])(N)C(=O)O` [D-[^3H]-aspartate, D-[2,3-^3H]-aspartic acid]: in assay [3], the “Uptake of D-[3H]-aspartate relative to WT” value is about 20%. In assay [4], the “D-[3H]-aspartate uptake relative to WT-EAAC1” value was about 5%.

As for `N[C@H](C(=O)O)[C@H](OCc1ccccc1)C(=O)O` (racemic) [TBOA, DL-threo-β-benzyloxyaspartate], the “Decay time of transient currents blocked” value came to 5.6 ± 1.2 ms in assay [5] (10 μM D,L-TBOA, at +80 mV); 4.8 ± 0.3 ms in assay [1] (D444C, 10 μM D,L-TBOA); 6 ± 0.6 ms in assay [2] (D444S, 160 μM D,L-TBOA). Moreover, the IC50 came out at 1.8 ± 0.4 µM in assay [5] (read-out: IC50 for substrates/blockers of charge movements, Xenopus oocytes, mean ± SEM); 1.9 ± 0.2 µM in assay [1] (read-out: IC50 for substrates/blockers of charge movements, D444C, Xenopus oocytes, mean ± SEM); 31 ± 8 µM in assay [2] (read-out: IC50 for substrates/blockers of charge movements, D444S, Xenopus oocytes, mean ± SEM). The “Effect on the anion conductance” value in assay [6] (10 μM D,L-TBOA) is given as “decreased”.

Regarding `N[C@@H](CCC(=O)O)C(=O)O` [L-Glutamate, L-glutamate], the IC50 was found to be 24.4 ± 2.2 µM in assay [5] (IC50 for substrates/blockers of charge movements, Xenopus oocytes, mean ± SEM); 718 ± 217 µM in assay [7]; 29 ± 3 µM in assay [1]; 1220 ± 160 µM in assay [2]. Moreover, the “Decay time of transient currents blocked” value in assay [1] (D444C, 10 mM compound) is 17.7 ± 1 ms; in assay [2] (D444S, 10 mM compound), 11.0 ± 1.2 ms.

`NCCCC(=O)O` [GABA]: the “Effect on the anion conductance” value in assay [6] (2 mM) is “not seen”. Also, the “Inhibition of the transient currents” value in assay [2] (D444S, 5 mM, sodium 96 mM) is recorded as “unable to inhibit”.
